Experimental data taken from ChEMBL document CHEMBL4680093 (J Med Chem, 2016).
Calls of active or inactive are those of the source. No cut-off for these calls is given here.

Tests used:
[1] = In-vivo inhibition of 11beta-HSD1 activity in C57BL/6 mouse liver assessed as reduction in cortisone to-cortisol conversion at 10 mg/kg, po measured after 2 hrs by ELISA; assay type: functional; conditions: C57BL/6, Liver
[2] = In-vivo inhibition of 11beta-HSD1 activity in C57BL/6 mouse epididymal fat assessed as reduction in cortisone to-cortisol conversion at 10 mg/kg, po measured after 2 hrs by ELISA; assay type: functional; conditions: C57BL/6, Epididymal fat pad
Outline: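 Male C57BL/6 mice dosed orally once at 3, 10 or 30 mg/kg in sterile water containing 0.5% methylcellulose and 1% Tween80, then sacrificed at 2 or 6 h. Liver and epididymal fat pads incubated ex vivo in culture medium containing cortisone. Cortisol formed was measured by ELISA and reported as % inhibition versus vehicle.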

[3] = Metabolic stability in mouse liver microsomes assessed as compound remaining after 30 mins; assay type: ADME, Microsome; conditions: read-out: Stabilty
Mus musculus [4] = assay: Reduction in nonfasting blood glucose level in C57BL/6-Lep^ob (ob/ob) mouse at 300 mg/kg, po dosed once daily for 25 days relative to control; assay type: functional, organism-based; conditions: time 25.0 day
Outline: (§1)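 Eight-week-old male ob/ob mice were dosed orally once daily for 25 days with vehicle (sterile water, 0.5% methylcellulose, 1% Tween80), test compound 20 mg/kg, metformin 300 mg/kg, or the combination. Baseline postprandial glucose and HbA1c were checked from tail-vein blood. Changes in HbA1c and non-fasting blood glucose were expressed relative to the vehicle group.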

Mus musculus [5] = assay: Improvement in lipid profile in C57BL/6-Lep^ob (ob/ob) mouse assessed as total cholesterol level at 300 mg/kg, po dosed once daily for 25 days (reference value: 286.6 +/- 6.3 mg/dl); assay type: functional; conditions: time 25 day
[6] = Reduction in HbA1c level in C57BL/6-Lep^ob (ob/ob) mouse at 300 mg/kg, po dosed once daily for 25 days relative to control; assay type: functional; set-up: scale not given: the % may be the effect or the level left; conditions: time 25 day; outline: as §1
Mus musculus [7] = assay: Improvement in lipid profile in C57BL/6-Lep^ob (ob/ob) mouse assessed as LDL cholesterol level at 300 mg/kg, po dosed once daily for 25 days (reference value: 30.3 +/- 0.8 mg/dl); assay type: functional; conditions: time 25 day
Mus musculus [8] = assay: Improvement in lipid profile in C57BL/6-Lep^ob (ob/ob) mouse assessed as triglyceride level at 300 mg/kg, po dosed once daily for 25 days (reference value: 90.9 +/- 5.5 mg/dl); assay type: functional; conditions: time 25 day
[9] = molecular target: 11-beta-hydroxysteroid dehydrogenase 1 (Homo sapiens, UniProt P28845); assay: Inhibition of human 11beta-HSD1 expressed in HEK293 cells using cortisone by ELISA
Cytochrome P450 2C19 = Cytochrome P450 2C19 (Homo sapiens, UniProt P33261); assay: Inhibition of CYP2C19 in pooled human liver microsomes using mephenytoin as substrate in presence of NADPH incubated for 10 mins by LC-MS/MS analysis
[10] = molecular target: T1, Nuclear receptor subfamily 1 group I member 2 (Homo sapiens, UniProt O75469); assay: Activation of PXR (unknown origin) at 10 uM relative to rifampicin; assay type: ADME
T1 sequence (O75469 whole entry): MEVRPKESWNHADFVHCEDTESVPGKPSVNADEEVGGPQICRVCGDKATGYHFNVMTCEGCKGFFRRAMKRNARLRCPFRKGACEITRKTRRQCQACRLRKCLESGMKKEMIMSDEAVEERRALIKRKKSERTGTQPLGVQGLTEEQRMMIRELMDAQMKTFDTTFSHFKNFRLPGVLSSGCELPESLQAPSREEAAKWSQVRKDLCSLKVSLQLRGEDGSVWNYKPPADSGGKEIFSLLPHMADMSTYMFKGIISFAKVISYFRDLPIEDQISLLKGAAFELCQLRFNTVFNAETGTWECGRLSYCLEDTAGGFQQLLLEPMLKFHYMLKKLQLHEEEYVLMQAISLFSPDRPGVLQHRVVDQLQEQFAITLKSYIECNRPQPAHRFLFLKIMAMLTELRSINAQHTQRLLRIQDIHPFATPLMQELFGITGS

Cytochrome P450 2C9 = Cytochrome P450 2C9 (Homo sapiens, UniProt P11712); assay: Inhibition of CYP2C9 in pooled human liver microsomes using diclofenac as substrate in presence of NADPH incubated for 10 mins by LC-MS/MS analysis
Cytochrome P450 1A2 = molecular target: T2, Cytochrome P450 1A2 (Homo sapiens, UniProt P05177); assay: Inhibition of CYP1A2 in pooled human liver microsomes using phenacetin as substrate in presence of NADPH incubated for 10 mins by LC-MS/MS analysis
T2 sequence (P05177 whole entry): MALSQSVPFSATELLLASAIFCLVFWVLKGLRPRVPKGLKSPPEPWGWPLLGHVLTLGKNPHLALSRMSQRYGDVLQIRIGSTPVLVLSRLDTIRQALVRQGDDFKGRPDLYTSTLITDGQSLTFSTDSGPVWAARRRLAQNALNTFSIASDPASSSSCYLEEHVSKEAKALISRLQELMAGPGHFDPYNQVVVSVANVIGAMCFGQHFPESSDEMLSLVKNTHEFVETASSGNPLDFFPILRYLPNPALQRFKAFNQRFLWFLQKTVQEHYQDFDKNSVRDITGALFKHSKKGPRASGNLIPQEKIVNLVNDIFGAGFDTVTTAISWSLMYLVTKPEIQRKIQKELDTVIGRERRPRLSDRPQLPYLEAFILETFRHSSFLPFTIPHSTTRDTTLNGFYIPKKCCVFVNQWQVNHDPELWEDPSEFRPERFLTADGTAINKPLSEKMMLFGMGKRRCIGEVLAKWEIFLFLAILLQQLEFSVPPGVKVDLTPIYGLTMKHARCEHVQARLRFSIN

Cytochrome P450 3A4 = Cytochrome P450 3A4 (Homo sapiens, UniProt P08684); assay: Inhibition of CYP3A4 in pooled human liver microsomes using midazolam as substrate in presence of NADPH incubated for 10 mins by LC-MS/MS analysis
Cytochrome P450 2D6 = Cytochrome P450 2D6 (Homo sapiens, UniProt P10635); assay: Inhibition of CYP2D6 in pooled human liver microsomes using dextromethorphan as substrate in presence of NADPH incubated for 10 mins by LC-MS/MS analysis
[11] = Reduction in HOMA-IR in patient with type 2 diabetes exhibiting inadequate glycemic control with metformin alone dosed for 12 weeks during phase 2 trial; assay type: functional, Homo sapiens; set-up: scale not given: the % may be the effect or the level left
[12] = Reduction in HbA1c in patient with type 2 diabetes exhibiting inadequate glycemic control with metformin alone dosed for 12 weeks during phase 2 trial; assay type: functional, Homo sapiens; set-up: scale not given: the % may be the effect or the level left
[13] = Reduction in fasting plasma glucose in patient with type 2 diabetes exhibiting inadequate glycemic control with metformin alone dosed for 12 weeks during phase 2 trial; assay type: functional, Homo sapiens

Cytochrome P450 2D6, sequence (P10635 whole entry): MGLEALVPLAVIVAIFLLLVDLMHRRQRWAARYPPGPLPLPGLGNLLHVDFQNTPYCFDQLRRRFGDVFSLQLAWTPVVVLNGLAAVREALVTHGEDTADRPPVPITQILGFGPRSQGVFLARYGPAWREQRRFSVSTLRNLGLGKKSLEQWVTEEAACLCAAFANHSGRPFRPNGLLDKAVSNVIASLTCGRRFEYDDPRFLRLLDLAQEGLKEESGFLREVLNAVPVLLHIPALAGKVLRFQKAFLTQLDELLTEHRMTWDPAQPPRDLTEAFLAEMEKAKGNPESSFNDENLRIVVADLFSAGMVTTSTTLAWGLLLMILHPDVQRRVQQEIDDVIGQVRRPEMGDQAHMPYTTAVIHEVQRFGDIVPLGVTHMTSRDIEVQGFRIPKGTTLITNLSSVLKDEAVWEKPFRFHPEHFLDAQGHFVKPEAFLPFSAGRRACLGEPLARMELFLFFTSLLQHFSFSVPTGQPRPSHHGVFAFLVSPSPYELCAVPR
Cytochrome P450 3A4, sequence (P08684 whole entry): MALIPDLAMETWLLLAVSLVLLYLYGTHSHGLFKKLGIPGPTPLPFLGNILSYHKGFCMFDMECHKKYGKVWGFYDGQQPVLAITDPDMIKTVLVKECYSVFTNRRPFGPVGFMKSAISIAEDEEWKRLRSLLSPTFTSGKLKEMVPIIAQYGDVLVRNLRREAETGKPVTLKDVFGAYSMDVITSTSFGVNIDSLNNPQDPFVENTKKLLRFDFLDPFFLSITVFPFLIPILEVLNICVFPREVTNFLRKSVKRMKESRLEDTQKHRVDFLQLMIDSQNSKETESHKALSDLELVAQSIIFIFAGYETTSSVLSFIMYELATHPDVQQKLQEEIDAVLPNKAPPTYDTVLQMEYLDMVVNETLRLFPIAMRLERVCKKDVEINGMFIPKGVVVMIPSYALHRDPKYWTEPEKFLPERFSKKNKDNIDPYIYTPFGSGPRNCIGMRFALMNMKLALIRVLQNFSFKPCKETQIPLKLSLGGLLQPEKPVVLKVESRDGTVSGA
Cytochrome P450 2C9, sequence (P11712 whole entry): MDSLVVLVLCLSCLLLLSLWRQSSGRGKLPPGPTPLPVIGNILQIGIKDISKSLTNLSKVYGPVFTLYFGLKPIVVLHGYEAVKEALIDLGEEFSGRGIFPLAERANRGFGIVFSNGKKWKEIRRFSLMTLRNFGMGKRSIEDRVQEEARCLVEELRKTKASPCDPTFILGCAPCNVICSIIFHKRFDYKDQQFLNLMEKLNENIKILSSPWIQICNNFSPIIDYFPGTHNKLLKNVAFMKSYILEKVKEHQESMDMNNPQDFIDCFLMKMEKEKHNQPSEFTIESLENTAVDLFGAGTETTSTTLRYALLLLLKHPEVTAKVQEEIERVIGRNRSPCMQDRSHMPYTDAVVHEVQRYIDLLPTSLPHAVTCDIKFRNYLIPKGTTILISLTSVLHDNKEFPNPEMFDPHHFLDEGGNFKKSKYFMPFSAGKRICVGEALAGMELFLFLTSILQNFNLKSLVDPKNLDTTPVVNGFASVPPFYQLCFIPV
Cytochrome P450 2C19, sequence (P33261 whole entry): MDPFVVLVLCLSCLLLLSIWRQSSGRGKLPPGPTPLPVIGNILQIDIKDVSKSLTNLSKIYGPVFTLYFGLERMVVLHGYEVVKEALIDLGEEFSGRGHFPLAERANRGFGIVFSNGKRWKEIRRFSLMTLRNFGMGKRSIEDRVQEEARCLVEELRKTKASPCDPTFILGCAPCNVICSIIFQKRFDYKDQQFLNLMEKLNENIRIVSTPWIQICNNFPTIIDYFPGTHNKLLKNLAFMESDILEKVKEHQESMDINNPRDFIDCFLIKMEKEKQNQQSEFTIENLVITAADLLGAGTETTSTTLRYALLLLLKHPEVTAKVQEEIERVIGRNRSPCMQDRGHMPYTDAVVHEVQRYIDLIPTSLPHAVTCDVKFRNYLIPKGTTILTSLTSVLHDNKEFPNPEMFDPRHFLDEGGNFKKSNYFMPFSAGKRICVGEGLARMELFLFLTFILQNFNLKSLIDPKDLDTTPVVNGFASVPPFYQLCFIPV
11-beta-hydroxysteroid dehydrogenase 1, sequence (P28845 whole entry): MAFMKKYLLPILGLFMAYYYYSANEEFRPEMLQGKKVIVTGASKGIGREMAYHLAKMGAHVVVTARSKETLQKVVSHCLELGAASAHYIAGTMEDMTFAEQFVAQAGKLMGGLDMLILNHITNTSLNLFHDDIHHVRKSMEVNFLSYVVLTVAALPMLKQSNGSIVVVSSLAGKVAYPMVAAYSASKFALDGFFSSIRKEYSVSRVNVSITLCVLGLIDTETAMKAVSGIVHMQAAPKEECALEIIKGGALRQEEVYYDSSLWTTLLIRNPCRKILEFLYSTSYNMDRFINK

CNC(=O)c1ccc(N2CCN(c3cccc(C(=O)NC4C5CC6CC4CC(O)(C6)C5)n3)[C@H](C)C2)cc1 (stereo partly specified)
inhibition in vivo at 10 mg/kg [1]: 0%
inhibition in vivo at 10 mg/kg [2]: 34%
remaining at 0.5 h [3]: 61%

CN(C)C(=N)NC(=N)N [METFORMIN]
Activity (Mus musculus [4]): inactive
Activity (Mus musculus [5]): 252.6 mg/dL
Activity [6]: 0.7%
Activity (Mus musculus [7]): 23.9 mg/dL
Activity (Mus musculus [8]): 99.9 mg/dL

C[C@@H]1CN(c2ccc(C#N)cc2)CCN1c1nccc(C(=O)NC2C3CC4CC2CC(O)(C4)C3)n1 (stereo partly specified)
inhibition in vivo at 10 mg/kg [1]: 6%
inhibition in vivo at 10 mg/kg [2]: 12%
remaining at 0.5 h [3]: 86%

C[C@@H]1CN(c2ccc(S(C)(=O)=O)cc2Cl)CCN1c1nccc(C(=O)NC2C3CC4CC2CC(O)(C4)C3)n1 (stereo partly specified)
inhibition in vivo at 10 mg/kg [1]: 77%
inhibition in vivo at 10 mg/kg [2]: 82%
remaining at 0.5 h [3]: 96%

C[C@@H]1CN(c2cc(F)c(S(C)(=O)=O)cc2F)CCN1c1nccc(C(=O)NC2C3CC4CC2CC(O)(C4)C3)n1 (stereo partly specified)
inhibition in vivo at 10 mg/kg [1]: 80%
inhibition in vivo at 10 mg/kg [2]: 85%
remaining at 0.5 h [3]: 92%

Cc1cc(S(C)(=O)=O)ccc1N1CCN(c2nccc(C(=O)NC3C4CC5CC3CC(O)(C5)C4)n2)[C@H](C)C1 (stereo partly specified)
inhibition in vivo at 10 mg/kg [1]: 64%
inhibition in vivo at 10 mg/kg [2]: 77%
remaining at 0.5 h [3]: 90%

C[C@@H]1CN(c2ccc(S(C)(=O)=O)cc2)CCN1c1cccc(C(=O)NC2C3CC4CC2CC(O)(C4)C3)n1 (stereo partly specified)
inhibition in vivo at 10 mg/kg [1]: 70%
inhibition in vivo at 10 mg/kg [2]: 86%
IC50 [9]: 0.0031 µM
IC50 (Cytochrome P450 2C19): 3.7 µM
Activity [10]: 32.7%
IC50 (Cytochrome P450 2C9): > 10 µM
IC50 (Cytochrome P450 1A2): > 10 µM
IC50 (Cytochrome P450 3A4): 0.97 µM
remaining at 0.5 h [3]: 97%
IC50 (Cytochrome P450 2D6): > 10 µM

C[C@@H]1CN(c2ccc(C(N)=O)cc2)CCN1c1cccc(C(=O)NC2C3CC4CC2CC(O)(C4)C3)n1 (stereo partly specified)
inhibition in vivo at 10 mg/kg [1]: 0%
inhibition in vivo at 10 mg/kg [2]: 26%
remaining at 0.5 h [3]: 57%

CNS(=O)(=O)c1ccc(N2CCN(c3cccc(C(=O)NC4C5CC6CC4CC(O)(C6)C5)n3)[C@H](C)C2)cc1 (stereo partly specified)
inhibition in vivo at 10 mg/kg [1]: 12%
inhibition in vivo at 10 mg/kg [2]: 33%
remaining at 0.5 h [3]: 83%

CNC(=O)c1ccc(N2CCN(c3cccc(C(=O)NC4C5CC6CC4CC(O)(C6)C5)n3)[C@H](C)C2)cn1 (stereo partly specified)
inhibition in vivo at 10 mg/kg [1]: 52%
inhibition in vivo at 10 mg/kg [2]: 85%
IC50 (Cytochrome P450 2C19): 0.7 µM
IC50 (Cytochrome P450 2C9): > 10 µM
IC50 (Cytochrome P450 1A2): > 10 µM
IC50 (Cytochrome P450 3A4): > 10 µM
remaining at 0.5 h [3]: 66%
IC50 (Cytochrome P450 2D6): > 10 µM

C[C@@H]1CN(c2ccc(Cl)cc2)CCN1c1nccc(C(=O)NC2C3CC4CC2CC(O)(C4)C3)n1 (stereo partly specified)
remaining at 0.5 h [3]: 78%

C[C@@H]1CN(c2ccc(S(C)(=O)=O)cc2)CCN1c1nccc(C(=O)NC2C3CC4CC2CC(O)(C4)C3)n1 (stereo partly specified)
inhibition in vivo at 10 mg/kg [1]: 48%
inhibition in vivo at 10 mg/kg [2]: 81%
IC50 (Cytochrome P450 2C19): > 10 µM
IC50 (Cytochrome P450 2C9): > 10 µM
IC50 (Cytochrome P450 1A2): > 10 µM
IC50 (Cytochrome P450 3A4): > 10 µM
remaining at 0.5 h [3]: 92%
IC50 (Cytochrome P450 2D6): > 10 µM

O=C(NC1CCCCC1)[C@H]1CCCN(S(=O)(=O)c2cccc(Cl)c2)C1
Activity [11]: 24%
Activity [12]: 0.6%
Activity [13]: 24 mg/dL

C[C@@H]1CN(c2ccc(S(N)(=O)=O)cc2)CCN1c1cccc(C(=O)NC2C3CC4CC2CC(O)(C4)C3)n1 (stereo partly specified)
inhibition in vivo at 10 mg/kg [1]: 0%
inhibition in vivo at 10 mg/kg [2]: 11%
remaining at 0.5 h [3]: 65%

C[C@@H]1CN(c2ccc(C(=O)O)cc2)CCN1c1cccc(C(=O)NC2C3CC4CC2CC(O)(C4)C3)n1 (stereo partly specified)
remaining at 0.5 h [3]: 71%

C[C@@H]1CN(c2ccc(C(F)(F)F)cc2)CCN1c1nccc(C(=O)NC2C3CC4CC2CC(O)(C4)C3)n1 (stereo partly specified)
remaining at 0.5 h [3]: 90%

C[C@@H]1CN(c2ccc(C(C)(C)O)cc2)CCN1c1nccc(C(=O)NC2C3CC4CC2CC(O)(C4)C3)n1 (stereo partly specified)
inhibition in vivo at 10 mg/kg [1]: 32%
inhibition in vivo at 10 mg/kg [2]: 46%
remaining at 0.5 h [3]: 99%

C[C@@H]1CN(c2ccc(C(N)=O)nc2)CCN1c1cccc(C(=O)NC2C3CC4CC2CC(O)(C4)C3)n1 (stereo partly specified)
remaining at 0.5 h [3]: 23%

C[C@@H]1CN(c2ccc(C(C)(C)O)cc2F)CCN1c1nccc(C(=O)NC2C3CC4CC2CC(O)(C4)C3)n1 (stereo partly specified)
inhibition in vivo at 10 mg/kg [1]: 43%
inhibition in vivo at 10 mg/kg [2]: 74%
remaining at 0.5 h [3]: 98%

C[C@@H]1CN(c2ccc(C(C)(C)O)nc2)CCN1c1cccc(C(=O)NC2C3CC4CC2CC(O)(C4)C3)n1 (stereo partly specified)
inhibition in vivo at 10 mg/kg [1]: 63%
inhibition in vivo at 10 mg/kg [2]: 87%
remaining at 0.5 h [3]: 76%

CCS(=O)(=O)c1ccc(N2CCN(c3nccc(C(=O)NC4C5CC6CC4CC(O)(C6)C5)n3)[C@H](C)C2)c(F)c1 (stereo partly specified)
inhibition in vivo at 10 mg/kg [1]: 79%
inhibition in vivo at 10 mg/kg [2]: 82%
remaining at 0.5 h [3]: 91%

C[C@@H]1CN(c2c(F)cc(S(C)(=O)=O)cc2F)CCN1c1nccc(C(=O)NC2C3CC4CC2CC(O)(C4)C3)n1 (stereo partly specified)
remaining at 0.5 h [3]: 95%

C[C@@H]1CN(c2ccc(F)cc2)CCN1c1nccc(C(=O)NC2C3CC4CC2CC(O)(C4)C3)n1 (stereo partly specified)
remaining at 0.5 h [3]: 82%
